Results reported in ChEMBL document CHEMBL1133173, “Isoxazolines as potent antagonists of the integrin alpha(v)beta(3)” (J Med Chem, 2000).

target: Integrin alpha-V/beta-3 (Homo sapiens, UniProt P05106+P06756); experiment: Inhibition of vitronectin receptor (alpha V beta 3), expressed on human 293 cells, binding to immobilized fibrinogen; assay type: cell-based, HEK293
Summary of the method: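 Human 293 cells stably transfected with human β3 plus a lacZ reporter (293β3z clone). Cells at 10⁶ viable cells/mL in MCDB131/20 mM HEPES pH 7.0 with 0.2% DMSO are preincubated with compound for 15 min at 37 °C. They are then added at 10⁵ cells/well to glycine-purified human fibrinogen-coated, BSA-blocked wells for 1 h at 37 °C, 5% CO₂. Adherent cells are lysed and β-galactosidase is read by chemiluminescence against a purified enzyme standard curve. Nonspecific binding is defined with 1 μM of a reference antagonist.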

Integrin alpha-V/beta-3, sequence (P05106 27-788 limits assumed): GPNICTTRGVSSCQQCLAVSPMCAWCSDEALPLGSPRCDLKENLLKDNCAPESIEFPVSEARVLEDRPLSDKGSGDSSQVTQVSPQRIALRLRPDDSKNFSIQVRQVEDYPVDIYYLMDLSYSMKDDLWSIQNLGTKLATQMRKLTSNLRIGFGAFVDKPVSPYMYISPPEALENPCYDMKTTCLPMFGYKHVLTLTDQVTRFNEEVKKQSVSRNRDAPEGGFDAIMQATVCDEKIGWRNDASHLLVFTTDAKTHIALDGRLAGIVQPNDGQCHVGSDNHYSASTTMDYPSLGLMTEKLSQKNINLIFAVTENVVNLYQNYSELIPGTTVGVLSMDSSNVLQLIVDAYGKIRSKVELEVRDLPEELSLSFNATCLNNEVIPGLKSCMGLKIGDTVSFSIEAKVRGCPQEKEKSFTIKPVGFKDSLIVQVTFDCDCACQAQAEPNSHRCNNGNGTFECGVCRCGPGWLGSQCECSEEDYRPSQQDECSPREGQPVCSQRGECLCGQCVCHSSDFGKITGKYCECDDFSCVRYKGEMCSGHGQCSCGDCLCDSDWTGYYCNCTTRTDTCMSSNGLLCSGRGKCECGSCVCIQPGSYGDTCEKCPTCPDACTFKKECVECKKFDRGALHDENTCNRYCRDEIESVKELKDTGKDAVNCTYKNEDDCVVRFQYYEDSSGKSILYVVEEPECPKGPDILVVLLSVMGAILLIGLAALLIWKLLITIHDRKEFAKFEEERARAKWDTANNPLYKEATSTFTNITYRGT
Integrin alpha-V/beta-3, sequence (P06756 31-889 limits assumed): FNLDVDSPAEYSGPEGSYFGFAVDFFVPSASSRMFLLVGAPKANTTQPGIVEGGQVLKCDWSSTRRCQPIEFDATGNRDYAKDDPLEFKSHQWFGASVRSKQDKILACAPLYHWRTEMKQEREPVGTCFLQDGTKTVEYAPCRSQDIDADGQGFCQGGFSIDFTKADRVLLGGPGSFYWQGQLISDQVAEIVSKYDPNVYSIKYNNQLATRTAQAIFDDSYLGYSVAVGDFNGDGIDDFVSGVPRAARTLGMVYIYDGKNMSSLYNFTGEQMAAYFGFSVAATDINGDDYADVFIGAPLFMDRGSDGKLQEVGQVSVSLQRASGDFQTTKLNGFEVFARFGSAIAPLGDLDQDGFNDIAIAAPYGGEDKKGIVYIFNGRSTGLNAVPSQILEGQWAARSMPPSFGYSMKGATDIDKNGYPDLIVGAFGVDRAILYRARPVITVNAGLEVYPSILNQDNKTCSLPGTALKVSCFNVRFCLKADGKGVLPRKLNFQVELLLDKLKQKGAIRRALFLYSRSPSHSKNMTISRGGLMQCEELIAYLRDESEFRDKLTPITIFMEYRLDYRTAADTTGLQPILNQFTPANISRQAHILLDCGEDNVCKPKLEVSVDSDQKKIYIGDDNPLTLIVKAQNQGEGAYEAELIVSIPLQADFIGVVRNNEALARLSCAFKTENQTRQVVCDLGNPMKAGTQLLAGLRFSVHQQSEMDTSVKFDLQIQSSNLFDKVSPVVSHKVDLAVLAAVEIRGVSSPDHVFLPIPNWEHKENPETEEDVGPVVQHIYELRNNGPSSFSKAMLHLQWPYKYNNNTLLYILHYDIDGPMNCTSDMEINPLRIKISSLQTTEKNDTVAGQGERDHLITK
Integrin alpha-V/beta-3, sequence (P06756 891-1048 limits assumed): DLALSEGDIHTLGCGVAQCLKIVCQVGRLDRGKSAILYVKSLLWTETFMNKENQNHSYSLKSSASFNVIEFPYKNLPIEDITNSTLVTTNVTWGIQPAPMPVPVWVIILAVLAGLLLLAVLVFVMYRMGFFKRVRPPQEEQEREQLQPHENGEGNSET

Compound	IC50 [nM]
Cc1cc(C)c(S(=O)(=O)N[C@@H](CNC(=O)C2=NOC(CCNc3ncc[nH]3)C2)C(=O)O)c(C)c1 (stereo not given in full)	106
Cc1cc(C)c(S(=O)(=O)N[C@@H](CNC(=O)C2=NOC(CCCc3cccc(N)n3)C2)C(=O)O)c(C)c1 (stereo not given in full)	26
Cc1cccc(Cl)c1S(=O)(=O)N[C@@H](CNC(=O)C1=NOC(CCCCNc2ncc[nH]2)C1)C(=O)O (stereo not given in full)	7.1
Cc1cc(C)c(S(=O)(=O)N[C@@H](CNC(=O)C2=NOC(CCNC(=O)Nc3ncc[nH]3)C2)C(=O)O)c(C)c1 (stereo not given in full)	34
Cc1cc(C)c(S(=O)(=O)N[C@@H](CNC(=O)C2=NOC(CCCCNc3ccccn3)C2)C(=O)O)c(C)c1 (stereo not given in full)	54
Cc1cc(C)c(S(=O)(=O)N[C@@H](CNC(=O)C2=NOC(CCCCNS(N)(=O)=O)C2)C(=O)O)c(C)c1 (stereo not given in full)	> 1000
Cc1cc(C)c(S(=O)(=O)N[C@@H](CNC(=O)C2=NOC(CCCCNc3nccc4ccccc34)C2)C(=O)O)c(C)c1 (stereo not given in full)	> 1000
Cc1cc(C)c(S(=O)(=O)N[C@@H](CNC(=O)C2=NOC(CCCCNc3ncc[nH]3)C2)C(=O)O)c(C)c1 (stereo not given in full)	15
Cc1cc(-c2ccccc2)cc(C)c1S(=O)(=O)N[C@@H](CNC(=O)C1=NOC(CCCCNc2ccccn2)C1)C(=O)O (stereo not given in full)	44
Cc1cc(-c2ccccc2)cc(C)c1S(=O)(=O)N[C@@H](CNC(=O)C1=NOC(CCCCNc2ncc[nH]2)C1)C(=O)O (stereo not given in full)	8.8
O=C(NC[C@H](NS(=O)(=O)c1c(Cl)cccc1Cl)C(=O)O)C1=NOC(CCCCNc2ncc[nH]2)C1 (stereo not given in full)	18
Cc1cc(C)c(S(=O)(=O)N[C@@H](CNC(=O)C2=NOC(CCCC(=O)Nc3ncc[nH]3)C2)C(=O)O)c(C)c1 (stereo not given in full)	31
Cc1noc(C)c1S(=O)(=O)N[C@@H](CNC(=O)C1=NOC(CCCCNc2ncc[nH]2)C1)C(=O)O (stereo not given in full)	73
Cc1cc(C)c(S(=O)(=O)N[C@H](CNC(=O)C2=NOC(CCCCNc3ncc[nH]3)C2)C(=O)O)c(C)c1 (stereo not given in full)	2800
Cc1cc(C)c(S(=O)(=O)N[C@@H](CNC(=O)C2=NOC(CCCCN=C(N)N)C2)C(=O)O)c(C)c1 (stereo not given in full)	169
O=C(NC[C@H](NS(=O)(=O)c1c(Cl)cc(-c2ccccc2)cc1Cl)C(=O)O)C1=NOC(CCCCNc2ncc[nH]2)C1 (stereo not given in full)	4.6
Cc1cc(C)c(S(=O)(=O)N[C@@H](CNC(=O)C2=NOC(CCCc3c[nH]c(N)n3)C2)C(=O)O)c(C)c1 (stereo not given in full)	46
O=C(NC[C@H](NS(=O)(=O)c1cccc2ccccc12)C(=O)O)C1=NOC(CCCCNc2ccccn2)C1 (stereo not given in full)	160
Cc1cc(C)c(S(=O)(=O)N[C@@H](CNC(=O)C2=NOC(CCCCNc3cc4ccccc4cn3)C2)C(=O)O)c(C)c1 (stereo not given in full)	> 1000
Cc1cc(C)c(S(=O)(=O)N[C@@H](CNC(=O)C2=NOC(CCCCNC3=NCCN3)C2)C(=O)O)c(C)c1 (stereo not given in full)	62

Other lines, results leading:

IC50 [nM]	Compound
> 1000	N[C@@H](CNC(=O)C1=NOC(CCCCNc2ncc[nH]2)C1)C(=O)O (stereo not given in full)
81	O=C(NC[C@H](NS(=O)(=O)c1ccccc1)C(=O)O)C1=NOC(CCCCNc2ccccn2)C1 (stereo not given in full)
130	CN([C@@H](CNC(=O)C1=NOC(CCCCNc2ccccn2)C1)C(=O)O)S(=O)(=O)c1ccc(-c2ccccc2)cc1 (stereo not given in full)
240	O=C(NC[C@H](NS(=O)(=O)c1ccc(-c2ccccc2)cc1)C(=O)O)C1=NOC(CCCCNc2ncc[nH]2)C1 (stereo not given in full)
> 1000	Cc1cc(C)c(S(=O)(=O)N[C@@H](CNC(=O)C2=NOC(CCCCNC(N)=O)C2)C(=O)O)c(C)c1 (stereo not given in full)
> 100000	N=C(N)c1ccc(C2=NO[C@@H](CC(=O)NCCC(=O)O)C2)cc1
51	O=C(NC[C@H](NS(=O)(=O)c1cccc2ccccc12)C(=O)O)C1=NOC(CCCCNc2ncc[nH]2)C1 (stereo not given in full)
170	CC(C)c1ccc(S(=O)(=O)N[C@@H](CNC(=O)C2=NOC(CCCCNc3ccccn3)C2)C(=O)O)cc1 (stereo not given in full)
10.6	O=C(NC[C@H](NS(=O)(=O)c1ccccc1)C(=O)O)C1=NOC(CCCCNc2ncc[nH]2)C1 (stereo in doubt; 3cc)
66	O=C(NC[C@H](NS(=O)(=O)c1ccccc1)C(=O)O)C1=NOC(CCCCNc2ncc[nH]2)C1 (stereo in doubt; 3q)
